Data taken from publication PMC12667952 (bioRxiv, 2025).
Entries after “also recorded” stand apart in the source; their conditions may differ.

Legend:
PSNL mice = experiment: Mechanical allodynia; format: in vivo, mouse; conditions: 50 mg/kg i.p., 90 mins
naïve mice = experiment: Accelerating rotarod, motor coordination in naïve mice; format: in vivo, mouse
Summary of the method: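 Naïve mice trained for 3 days on an accelerating rotarod with large cylinders (3 sessions/day at 30-min intervals, 5 min acclimatisation each day), speed rising from 4 to 20 rpm over 180 s. Test compound given i.p. in 5% Solutol in PBS. Tested at t = 0 and 30, 60, 90, 120 and 180 min post-dose. Performance normalised to % baseline.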

histamine (H1) = experiment: Cerep panel off-target selectivity screen, H1; format: binding; conditions: 1 × 10^-5 M
naïve, uninjured mice = experiment: Respiratory function by whole-body plethysmography; format: in vivo, mouse
Summary of the method: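 Whole-body plethysmography on naïve, uninjured mice in two parallel chambers linked to a pressure transducer. Mice briefly removed for injection, then returned. Breathing recorded for 5 min at 30, 60, 90, 120 and 180 min post-injection. Frequency, tidal volume and minute volume averaged and normalised to % baseline. […] Two-way ANOVA with Dunnett's test.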

mice = experiment: Grip strength test; format: in vivo, mouse; conditions: 30 min post-injection
C57BL/6J mice = experiment: Conditioned place preference; format: in vivo, mouse; conditions: 50 and 150 mg/kg, i.p.
[1] = Study 2: in-life plasma and CNS drug exposure study in male C57BL/6 mice; format: in vivo, mouse; conditions: 50 mg/kg i.p., 30 min
Summary of the method: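 Contract in-life study in male C57BL/6 mice (22 ± 2 g), acclimated for 3 days. Plasma and brain sampled at 30 and 120 min post-injection. Unbound plasma and brain concentrations calculated.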

hGlyT2^D633E = target: T1, hGlyT2^D633E (Homo sapiens, UniProt Q9Y345, D633E); format: cell-based
T1 sequence (Q9Y345 1-797 D633E): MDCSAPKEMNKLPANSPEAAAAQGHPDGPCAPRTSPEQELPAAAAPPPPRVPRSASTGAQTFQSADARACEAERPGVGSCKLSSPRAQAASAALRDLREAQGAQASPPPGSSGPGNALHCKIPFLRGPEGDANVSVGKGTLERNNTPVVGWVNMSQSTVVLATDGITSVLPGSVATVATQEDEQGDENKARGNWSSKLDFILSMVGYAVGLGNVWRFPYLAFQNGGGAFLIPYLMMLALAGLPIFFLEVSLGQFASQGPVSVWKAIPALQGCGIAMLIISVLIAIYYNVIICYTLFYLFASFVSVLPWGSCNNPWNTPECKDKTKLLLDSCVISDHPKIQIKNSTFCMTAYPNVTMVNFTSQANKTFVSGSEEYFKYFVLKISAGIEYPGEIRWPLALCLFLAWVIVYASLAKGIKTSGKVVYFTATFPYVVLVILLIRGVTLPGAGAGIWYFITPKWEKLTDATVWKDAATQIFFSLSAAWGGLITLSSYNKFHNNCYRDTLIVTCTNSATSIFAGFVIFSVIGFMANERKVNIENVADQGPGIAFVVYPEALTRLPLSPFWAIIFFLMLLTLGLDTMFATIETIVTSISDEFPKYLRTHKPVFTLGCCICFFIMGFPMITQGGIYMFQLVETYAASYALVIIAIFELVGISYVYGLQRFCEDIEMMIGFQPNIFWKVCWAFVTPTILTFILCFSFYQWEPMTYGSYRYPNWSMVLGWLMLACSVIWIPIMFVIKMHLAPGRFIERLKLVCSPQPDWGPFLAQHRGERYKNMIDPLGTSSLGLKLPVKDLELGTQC

## CN(C)C1(CNC(=O)c2ccc3c(c2)CCN3C(=O)c2ccccc2)CCOCC1 [RPI-GLYT2–82, 1-benzoyl-N-((4-(dimethylamino)tetrahydro-2H-pyran-4-yl)methyl)indoline-5-carboxamide]
PSNL mice
  Peak reduction of response rate to von Frey stimulus: 22.5%
naïve mice; 50 mg/kg analgesic dose
  Adverse neuromotor effects or muscle weakness (rotarod, grip strength, sedation): not associated with adverse neuromotor effects or muscle weakness
naïve mice; 250 mg/kg
  Rotarod performance: transient reduction in rotarod performance
naïve mice; 250 mg/kg i.p., restored over the 90-minute time course
  Initial reduction in baseline rotarod performance: 61%
Histamine (H1)
  Activity at histamine H1: inactive
naïve, uninjured mice; 50 mg/kg
  Respiration frequency, minute volume (MVb), tidal volume (TVb): did not change
naïve, uninjured mice; 250 mg/kg, frequency and MVb first hour, TVb first 30 minutes
  Respiratory frequency, MVb and TVb: transient changes
mice; 50 mg/kg
  Grip strength (muscle weakness): not at 50 mg/kg
mice; 250 mg/kg, recovered at 60 minutes
  Grip strength (muscle weakness): transient deficits in the grip-strength test; also recorded: transient muscle weakness
C57BL/6J mice
  Preference for the paired chamber: did not increase preference; also recorded: no significant preference
[1]
  Cu,b, calculated unbound concentration in brain: 597.89 nM
hGlyT2^D633E
  IC50: > 10 µM
  Reduction in potency of inhibition, D633E versus WT: > 18 fold
